Measurements from different studies.
Compare with care: the assays were run in different laboratories.
Target: Ephrin type-A receptor 8 (EPHA8, Homo sapiens, UniProt P29322)
Sequence (P29322 1-1005, as in one of the studies): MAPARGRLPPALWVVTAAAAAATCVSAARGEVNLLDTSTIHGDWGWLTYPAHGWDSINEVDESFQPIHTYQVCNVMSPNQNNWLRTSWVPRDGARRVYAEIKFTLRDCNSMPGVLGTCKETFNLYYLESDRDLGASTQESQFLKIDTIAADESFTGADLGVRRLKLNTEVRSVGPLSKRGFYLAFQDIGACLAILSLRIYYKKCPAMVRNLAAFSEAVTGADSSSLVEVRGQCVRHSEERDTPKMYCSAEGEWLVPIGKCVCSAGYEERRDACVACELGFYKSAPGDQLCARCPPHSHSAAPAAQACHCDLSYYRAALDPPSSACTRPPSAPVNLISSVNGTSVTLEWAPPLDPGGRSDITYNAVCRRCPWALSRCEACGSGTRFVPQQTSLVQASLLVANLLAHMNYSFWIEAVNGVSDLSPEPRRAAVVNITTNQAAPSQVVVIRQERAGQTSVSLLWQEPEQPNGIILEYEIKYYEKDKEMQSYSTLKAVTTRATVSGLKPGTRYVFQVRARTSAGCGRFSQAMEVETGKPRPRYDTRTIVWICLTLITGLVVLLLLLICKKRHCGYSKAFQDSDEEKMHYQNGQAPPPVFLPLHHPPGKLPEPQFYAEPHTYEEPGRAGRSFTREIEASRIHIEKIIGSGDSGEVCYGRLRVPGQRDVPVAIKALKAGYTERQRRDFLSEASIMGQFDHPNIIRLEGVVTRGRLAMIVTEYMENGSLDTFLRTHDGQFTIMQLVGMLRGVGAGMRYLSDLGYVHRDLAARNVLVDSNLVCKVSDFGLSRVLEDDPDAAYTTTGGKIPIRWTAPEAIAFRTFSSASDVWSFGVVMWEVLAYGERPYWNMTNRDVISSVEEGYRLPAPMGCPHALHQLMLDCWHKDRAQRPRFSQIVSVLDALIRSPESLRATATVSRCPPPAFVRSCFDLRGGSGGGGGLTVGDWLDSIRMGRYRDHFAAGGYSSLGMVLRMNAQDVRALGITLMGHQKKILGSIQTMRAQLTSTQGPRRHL

| Structure (SMILES) | assay | conditions | quantity | result |
| --- | --- | --- | --- | --- |
| COc1cc2ncnc(Nc3ccc(Oc4ccccc4)c(C)c3C)c2cc1OC | enzyme activity, inhibitor | 1 µM | inhibition | 6% |
| Cc1sc(C(=O)NC2COC2)cc1-n1cc(NC(=O)Nc2c(F)cccc2Cl)cn1 | enzyme activity, inhibitor | 10 µM | remaining activity | 91.7% |
| Nc1ncnc2occ(-c3ccc(NC(=O)Nc4cc(C(F)(F)F)ccc4F)cc3)c12 | cell-free assay | 20 µM | remaining signal | 0% |
| O=C(Nc1cnn(-c2csc(C(=O)NC3COC3)c2)c1)Nc1c(F)cccc1Cl | enzyme activity, inhibitor | 5 µM | remaining activity | 93.8% |
| CC(C)(C)c1nc2c(s1)c1nc(N)ncc1c1ccc(NS(=O)(=O)c3c(F)cccc3F)c(F)c12 | enzyme activity, inhibitor, radiometric | 1 µM | remaining activity | 95% |
| CO[C@H]1CC[C@H](CNc2ccc(S(=O)(=O)NC(=O)c3ccc(N4CCN(CC5=C(c6ccc(Cl)cc6)CC(C)(C)CC5)CC4)cc3Oc3cnc4[nH]ccc4c3)cc2[N+](=O)[O-])CC1 | cell-free assay, competition with immobilised ligand | 1 µM | remaining binding | 84% |
| O=C1NC(=O)c2cc(Nc3ccc(F)cc3)c(Nc3ccc(F)cc3)cc21 | cell-free assay | 0.5 µM | remaining signal | 95.5% |
| c1ccc(N2CCN(Cc3nc4ccccc4[nH]3)CC2)nc1 | cell-free assay, competition with immobilised ligand | 1 µM | remaining binding | 100% |
| CNC(=O)c1cc(Oc2ccc(NC(=O)Nc3ccc(Cl)c(C(F)(F)F)c3)cc2)ccn1 | enzyme activity, inhibitor | 10 µM | inhibition | 89% |
| CC(C)(O)[C@H]1CC[C@H](Nc2ccc3ncc(-c4cccc(C(F)(F)F)c4)n3n2)CC1 | enzyme activity, inhibitor | 1 µM | remaining activity | 84.3% |
| Cc1nc(Cc2cccc(C(F)(F)F)c2)sc1-c1ccc(C(N)=O)nc1 | cell-free assay, competition with immobilised ligand | 1 µM | remaining binding | 100% |
| COc1cc(-c2cc(-c3ccc(N4CCNCC4)cc3)cnc2C)cc(OC)c1OC | enzyme activity, inhibitor | 1 µM | inhibition | 10% |
| Cc1cnc(NC2CCOCC2)nc1-n1cnc(C(=O)NC(CN)c2cc(F)cc(Cl)c2)c1 (stereo not drawn) | enzyme activity, inhibitor, radiometric | 1 µM | remaining activity | 95% |
| CCN(CC)CCNC(=O)c1c(C)[nH]c(/C=C2\C(=O)Nc3ccc(F)cc32)c1C | cell-free assay | 0.5 µM | remaining signal | 92.1% |
| Cc1ccc(C(=O)NCc2ccsc2)cc1C#Cc1cn(C(C)C)c2ncnc(N)c12 | enzyme activity, inhibitor | 1 µM | activity vs control | 6% |
| CNC(=O)c1ccc(Nc2ncc(C(F)(F)F)c(NCc3nccnc3N(C)S(C)(=O)=O)n2)cc1 | cell-free assay, competition with immobilised ligand | 0.1 µM | remaining binding | 87% |
| Cc1ccc(Nc2nccc(N(C)c3ccc4c(C)n(C)nc4c3)n2)cc1S(N)(=O)=O | enzyme activity, inhibitor | 0.3 µM | inhibition | 17% |
| O=C1CCc2cc(Nc3cc(OC4CCOCC4)c([N+](=O)[O-])cc3Cl)ccc2N1 | cell-free assay, competition with immobilised ligand | 1 µM | remaining binding | 100% |
| CCN(CC)c1ccc(C2=NNC(=O)CC2C)cc1[N+](=O)[O-] (stereo not drawn) | enzyme activity, inhibitor | 10 µM | remaining activity | 115% |
| O=C1Nc2ccc(Cl)cc2C1=Cc1cc(Cl)c(O)c(Cl)c1 | cell-free assay | 0.5 µM | remaining signal | 91.5% |
| O=C(O)c1cc(-c2ccc(C3CCNCC3)cc2)c2ccc(-c3ccc(C(F)(F)F)cc3)cc2c1 | cell-free assay, competition with immobilised ligand | 1 µM | remaining binding | 100% |
